Source: PubChem
UBC13 polyUb = blocks human UBC13 polyubiquitin chain formation; TR-FRET; AID 485273; actives 0.47% (n = 330,000); inhibition, % at 20 µM; in the data active = inhibition above about 45%, passing the limit was not always enough; inconclusive = no clear call, values can overlap the other calls
Target sequence (P61088 whole entry, looked up): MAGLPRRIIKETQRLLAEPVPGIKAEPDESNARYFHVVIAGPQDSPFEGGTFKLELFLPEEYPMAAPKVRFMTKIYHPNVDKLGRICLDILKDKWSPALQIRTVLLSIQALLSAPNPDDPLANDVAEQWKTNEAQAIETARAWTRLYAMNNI
iPSC survival up = enhancers of human iPSC single-cell survival; hiPSC single-cell survival, ATPlite luminescence; 100% = ROCK inhibitor wells, 0% = DMSO; AID 602274; survival enhancement, % at 20 µM; actives 0.044% (n = 360,000); in the data active = survival enhancement above about 18%;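 also: cells exposed to compounds for 16 hours before the ATP read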
Exocytosis inh = blocks lytic granule exocytosis; inhibition, % at 10 µM; TALL-104 LAMP-1 surface exposure, flow cytometry; cells stimulated with thapsigargin and PMA; actives 0.66% (n = 360,000);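 active = inhibition above about 55%, limit read from the data; inconclusive = no clear call, values can overlap the other calls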
Apaf-1 inh = inhibitors of human Apaf-1 apoptosome; inhibition, % at 20 µM; reconstituted apoptosome caspase-3 activity, DEVD-Rh110 fluorescence; AID 489030; actives 0.71% (n = 330,000); active = inhibition of at least 40% at 20 µM;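 also: plate controls were DMSO wells for no effect and DEVD-CHO caspase inhibitor wells for full effect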
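System: reconstituted apoptosome with Apaf-1, cytochrome c, caspase-9, procaspase-3, dATP; Signal: Rh110 fluorescence intensity; Schedule: 30 min compound preincubation, 50 min activation, room temperature; Reagent: cytochrome c trigger plus (Z-DEVD)2-Rh110 caspase-3 substrate.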
MIN6 prolif = inducers of beta-cell replication in MIN6 cells. MIN6 cells proliferation, ATPlite luminescence, 48 h; cells starved in 0.2% serum; 100% = growth in 10% serum. actives 0.29% (n = 330,000). proliferation, % at 10 µM;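 active = compounds whose signal lies at least 3.5 SD above the mean of all wells on their plate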;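 also: 0% = DMSO-treated cells in low-serum medium and 100% = 10% serum control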
MPTP inh = inhibitors of mitochondrial permeability transition pore; actives 1.4% (n = 360,000); AID 602449; inhibition, % at 10 µM; isolated mouse mitochondria, Ca2+ swelling absorbance, 30 min;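 active = inhibition of 50% or more, scaled per plate between neutral and stimulator controls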;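 also: 0% = DMSO wells given calcium and 100% = 1 mM EGTA wells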
Rh123 counter = membrane potential counter-screen of mitochondrial pore inhibitors. shares compounds with MPTP inh. isolated mitochondria, Rhodamine 123 fluorescence. inhibition, % at 10 µM. actives 78% (n = 5,000). AID 624504; in the data active = inhibition above about 22%;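 also: 0% = DMSO vehicle and 100% = positive control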
MPTP swell DR = dose response confirmation of mitochondrial permeability transition pore inhibitors; AID 651561; shares compounds with MPTP inh; actives 58% (n = 780); isolated mitochondria swelling, absorbance; IC50, µM; in the data active = IC50 below about 20 µM
MPTP counter DR = MPTP inhibitor counter-screen activity, dose response; AID 651564; actives 49% (n = 780); isolated mitochondria counterscreen, fluorescence read-out; IC50, µM; shares compounds with MPTP inh; in the data active = IC50 below about 80 µM
* marks the source's active call; other numbers are inactive results; u = inconclusive; x = not tested or not shown. A selection: hits, their analogues and other compounds. The true share with any hit is near 3%.

SMILES | UBC13 polyUb | iPSC survival up | Exocytosis inh | Apaf-1 inh | MIN6 prolif | MPTP inh | Rh123 counter | others
Oc1ccc(/C=N/Nc2ccnc3cc(Cl)ccc23)c(O)c1 | -8 | 1 | 3 | 18 | -4 | 58* | 59*
COc1ccc2c(c1)C(=O)N1[C@H]3c4cc(Br)ccc4OC[C@@H]3[C@H](c3ccccc3)[C@]1(C)C(=O)N2 | -22 | 2 | -5 | -8 | -9 | 0 | x
COC(=O)c1ccc(NC(=O)N2CCCC(C(=O)c3ccccc3OC)C2)cc1 (stereo not drawn) | -1 | 0 | 2 | 6 | -1 | 70* | 75*
CCCc1ccc(/C=C2\C(=O)c3ccccc3C(O)=C2C(=O)OCC)cc1 | -38 | x | x | 19 | -6 | x | x
CCNC(=O)C1(C)CCCN(C(=O)Cc2ccc(OC)c(OC)c2)C1 (stereo not drawn) | x | 5 | 15 | x | x | 0 | x
Cc1ccc2c(c1)nnn2C1CCN(S(=O)(=O)c2ccc3ccccc3c2)CC1 | 4 | 2 | -5 | -5 | -2 | 0 | x
O=C(COC(=O)CN1C(=O)NC2(CCCCC2)C1=O)Nc1cc(F)ccc1F | -10 | 0 | -3 | -8 | -2 | 0 | x
CC1(C(=O)Nc2cccc(C#N)c2)CCN1C(=O)Cc1ccc(-c2ccccc2)cc1 (stereo not drawn) | x | 0 | 15 | x | x | 92* | 85*
Cc1ccc(S(=O)(=O)N2CCOCC2)cc1NC(=O)COC(=O)/C=C/c1ccco1 | 7 | 0 | 0 | -11 | 1 | 0 | x
Cc1ccc(Nc2nc(NCCCN3CCOCC3)nc(N)c2[N+](=O)[O-])cc1C | 14 | 2 | 4 | 24 | 2 | 67* | -4 | MPTP swell DR=>100;MPTP counter DR=>80
NS(=O)(=O)c1ccc(CCNCc2cc(Br)ccc2OCc2ccccc2)cc1 | 24 | 0 | 6 | 6 | 0 | 66* | 52*
COc1ccc(-c2cc3c(=O)n(CC(=O)N4CCCC4)ncn3n2)cc1 | -1 | -1 | -1 | 0 | -1 | -1 | x
CCOC(=O)N1CCN(C(=O)c2cccc(N3C(=O)NC4CC3(C)Oc3ccc(Cl)cc34)c2)CC1 (stereo not drawn) | -4 | 0 | -13 | 0 | 1 | 0 | x
COc1ccc(Br)cc1S(=O)(=O)NCc1ccccc1 | 14 | 0 | -2 | 2 | 0 | 0 | x
CCSc1nnc(NC(=O)NC(C)(C(F)(F)F)C(F)(F)F)s1 | 10 | -2 | 3 | 15 | 0 | 92* | 93*
CNCCCN1c2ccccc2CCc2ccccc21 | 24 | -5 | 6 | 1 | -8 | x | x
Cc1ccc(S(=O)(=O)N(C)C)cc1NC(=S)NC(C)CCCC(C)C (stereo not drawn) | -1 | -1 | 1 | 17 | -5 | 96* | 92*
COc1ccc(C2SCC(=O)N2CCc2ccc(OC)c(OC)c2)cc1 (stereo not drawn) | -6 | -3 | -1 | -8 | -2 | 71* | 33*
COc1ccc(Nc2cc(C)nc3ncnn23)c(OC)c1 | -4 | 0 | 2 | -6 | 7 | -3 | x
Clc1cccc(CON/C=N/c2ncnc3sccc23)c1 | 6 | 0 | -1 | 16 | 0 | 1 | x
Cc1cccnc1NC1OC(=O)c2ccccc21 (stereo not drawn) | -2 | 2 | 3 | -3 | -1 | 0 | x
O=C(Nc1cc(Sc2ccccn2)cc([N+](=O)[O-])c1)c1cccc(F)c1 | 5 | 2 | -3 | -2 | -7 | 97* | 70*
FC(F)(F)Oc1ccc(NC(=S)Nc2ccccc2N2CCOCC2)cc1 | 4 | 0 | 12 | 1 | -3 | 90* | 81*
COc1ccc(NC(=O)C2Cc3c(-c4ccccc4)ccnc3O2)cc1OC (stereo not drawn) | x | -1 | -4 | x | x | 59* | 85*
CCC(C)(C)c1ccc(OCC(=O)Nc2ccncc2)cc1 | -1 | 1 | -5 | 12 | -5 | 105* | 81*
SMILES | UBC13 polyUb | iPSC survival up | Exocytosis inh | Apaf-1 inh | MIN6 prolif | MPTP inh | Rh123 counter | others
O=C(NCc1ccco1)Nc1ccc(OC(F)(F)F)cc1 | -7 | -1 | -5 | 10 | -3 | 52* | 80*
Cc1ccc([C@H]2C[C@@H](O)[C@H](n3cc(-c4ccc(F)cc4)nn3)CN2Cc2cccs2)cc1 | x | 0 | 0 | x | x | -1 | x
COc1ccc(CCNC(=O)[C@H](CC(C)C)NC(=O)N2CCn3c2nc2ccccc23)cc1OC | 0 | -1 | -14 | 11 | -3 | 2 | x
CC1CCCC(NC(=O)CCNC(=O)c2ccc([N+](=O)[O-])cc2)C1C (stereo not drawn) | 6 | 0 | -1 | -7 | -3 | 0 | x
Cc1c(C(=O)NCc2ccc3c(c2)OCCO3)sc(=O)n1Cc1cccc(C(F)(F)F)c1 | x | 0 | -5 | x | x | -1 | x
CC1(C)OC(=O)C2=C(C[C@@H](CCc3ccccc3)O[C@H]2CCc2cccc(Cl)c2)O1 | x | -1 | -1 | x | x | 2 | x
Cc1cc(NC(=O)Nc2cccc(Cl)c2)n(-c2ccccc2)n1 | 2 | -1 | -1 | -7 | -2 | 58* | 86*
COc1ccc([C@H]2CC(=O)C=C(c3ccnc4ccc(Cl)cc34)C2)cc1 | 8 | -1 | -1 | 13 | -7 | 89* | 99*
Cc1ccc(/C=C/C(=O)Nc2ccc([N+](=O)[O-])cc2)o1 | -4 | 3 | 20 | -11 | -4 | 89* | 75*
CC1=NN(c2ccccc2)C(=O)C1N=Nc1ccc(C)cc1 (stereo not drawn) | -7 | x | x | -9 | -1 | x | x
OC(CNCc1ccc(Cl)cc1)(c1ccccc1)c1ccc(F)cc1 (stereo not drawn) | 8 | 0 | -1 | 19 | -4 | 73* | 13 | MPTP swell DR=18*;MPTP counter DR=25*
COc1ccc(N=C2SCC(c3ccc([N+](=O)[O-])cc3)=NN2CCO)cc1 | -3 | 3 | -1 | 6 | -4 | 8 | x
S=C(NCc1cccs1)Nc1cc(Cl)cc(Cl)c1 | 2 | -1 | -26 | 2 | -6 | 90* | 78*
Cc1noc(C)c1-c1ccc(C(=O)NC2CCCCC2)c2occc12 | x | 2 | -9 | x | x | 2 | x
CNC(=O)COC(=O)c1ccc2c(c1)NC(=O)C1CCCN21 (stereo not drawn) | -30 | x | x | 14 | -1 | x | x
COc1ccc(OCC(=O)N/N=C/c2cccn2-c2cccc(C(=O)O)c2)cc1 | -1 | 1 | -2 | 1 | -3 | -1 | x
COC(=O)c1ccc(NC(=O)Nc2ccc(F)cc2)cc1 | 2 | -1 | -4 | -5 | -5 | 64* | 96*
Cc1cc(/C=C2/C(=N)N3C(=NC2=O)SN=C3S(C)(=O)=O)c(C)n1-c1ccccc1F | -3 | -4 | -4 | -14 | -5 | 33 | x
CCCCc1nnc(NC(=O)Cc2ccc(S(=O)(=O)N3CCOCC3)s2)s1 | -13 | 0 | 9 | 11 | -6 | 1 | x
CC(C)CN(Cc1cc(=O)oc2cc(-c3ccccc3)c(O)cc12)CC(C)C | -7 | 0 | 0 | 11 | -6 | 93* | 85*
O=C(C1CCCCC1)N1CCN(c2ccnc3cc(Cl)ccc23)CC1 | 0 | -1 | -6 | 6 | -6 | 83* | 43*
